High-throughput results from PubChem BioAssay.
M4 PAM: human M4 muscarinic receptor positive allosteric modulators, primary screen, CHO-K1 cells, Fluo-8 calcium fluorescence. CHO-K1 hM4/Gqi5, ACh EC20; 0% = ACh EC20, 100% = maximal ACh. activation, % at 3 µM. hit rate 0.4% among 360,000. AID 624126, 2012;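 active = activation above its plate's cutoff, the mean activation of sample wells plus 3 SD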
Target sequence (P08173 whole entry, looked up): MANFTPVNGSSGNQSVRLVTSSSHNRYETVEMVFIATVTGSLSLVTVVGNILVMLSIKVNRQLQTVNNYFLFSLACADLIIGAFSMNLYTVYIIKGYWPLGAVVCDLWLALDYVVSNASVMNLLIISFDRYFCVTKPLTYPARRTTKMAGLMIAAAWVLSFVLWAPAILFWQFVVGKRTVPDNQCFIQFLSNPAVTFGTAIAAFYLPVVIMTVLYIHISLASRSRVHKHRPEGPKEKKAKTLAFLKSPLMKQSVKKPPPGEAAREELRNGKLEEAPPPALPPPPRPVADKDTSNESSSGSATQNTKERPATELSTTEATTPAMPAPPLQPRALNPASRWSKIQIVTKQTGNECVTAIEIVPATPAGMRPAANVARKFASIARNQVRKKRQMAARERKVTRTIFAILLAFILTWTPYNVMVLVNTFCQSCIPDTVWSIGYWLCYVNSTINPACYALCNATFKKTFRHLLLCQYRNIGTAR
M4 antag: human M4 muscarinic receptor antagonists, primary screen, CHO cells, Fluo-8 calcium fluorescence. CHO-hM4 cells, ACh EC80. inhibition, % at 3 µM. hit rate 0.73% among 360,000;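 active = inhibition above its plate's cutoff, the mean inhibition of sample wells plus 3 SD, cut at about 27% in these data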;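 also: 0% = acetylcholine EC80 with DMSO and 100% = DMSO without agonist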
M5 ag: human M5 muscarinic receptor agonists, primary screen, CHO-K1 cells, Fluo-8 calcium fluorescence | CHO-K1 hM5 cells; 0% DMSO wells, 100% maximal acetylcholine response | activation, % at 3 µM | hit rate 0.19% among 360,000 | AID 624037, 2012;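 active = activation above the run's mean over test compounds plus 3 SD, cut at about 23% in these data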;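 also: signal is peak over basal fluorescence ratio across the kinetic read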
M4 ag: human M4 muscarinic receptor agonists, primary screen, CHO-K1 cells, Fluo-8 calcium fluorescence. CHO-K1 hM4/Gqi5; vehicle 0%, full acetylcholine response 100%. Muscarinic acetylcholine receptor M4 (Homo sapiens), P08173. activation, % at 3 µM. hit rate 0.14% among 360,000;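 active = activation above the run mean over all test wells plus 3 SD, cut at about 32% in these data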;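 also: peak over basal fluorescence ratio per well then scaled between controls; 0% = DMSO wells and 100% = acetylcholine at EC100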
CHRM5 antagonist: human M5 muscarinic receptor antagonists, primary screen, CHO cells, Fluo-8 calcium fluorescence | Muscarinic acetylcholine receptor M5 (Homo sapiens), P08912 | CHO-hM5 cells, ACh EC80 | inhibition, % at 3 µM | hit rate 0.59% among 360,000;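 active = inhibition above a per-plate cutoff, the mean of that plate's test compounds plus 3 SD, cut at about 27% in these data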;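 also: 0% = acetylcholine EC80 with DMSO and 100% = DMSO without agonist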
M5 PAM: human M5 muscarinic receptor positive allosteric modulators, primary screen, CHO-K1 cells, Fluo-8 calcium fluorescence | hit rate 0.3% among 360,000 | AID 624038, 2012 | Muscarinic acetylcholine receptor M5 (Homo sapiens), P08912 | activation, % at 3 µM | CHO-K1 hM5, ACh EC20 PAM; 0% = ACh EC20, 100% = ACh EC100;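 active = activation above the run cutoff, the mean activation of all test compounds plus 3 SD, cut at about 18% in these data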
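System: CHO-K1 cell line with stable human muscarinic M5 receptor expression | Also added: EC20 acetylcholine as agonist stimulus | Compound: One concentration, 3 µM final (nominal) | Timing: Fluo-8 loading 80 min at 37 °C plus 30 min room temperature | Measured by: Fluo-8 calcium dye fluorescence, kinetic read | Read-out basis: % activation, ACh-normalized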
Numbers without * were called inactive. Only some compounds are listed: those with a hit (about 1.8% of all), similar ones and a draw of the others.

SMILES	M4 PAM	M4 antag	M5 ag	M4 ag	CHRM5 antagonist	M5 PAM
Cn1nc(C#N)c(=O)[nH]c1=O	-1.0	1.7	23.9*	0.4	-157.1	63.1*
CCCNC(=O)C1(C)CCN(Cc2cc(-c3ccccc3)on2)C1 (stereo unspecified)	-2.6	7.1	0.9	0.8	8.2	-0.7
N#Cc1cc(C(=O)c2cc(F)ccc2O)cn(-c2nccs2)c1=O	-43.4	20.5	61.7*	96.5*	29.4*	-22.8
Clc1ccc(Sc2ccc(/C=N/n3cnnc3)o2)cc1	24.4*	-10.4	-3.3	0.8	-6.9	0.1
Cc1ccc(C(=O)NC(NC(=S)Nc2ccc(S(N)(=O)=O)cc2)C(Cl)(Cl)Cl)cc1 (stereo unspecified)	-0.3	18.1	-3.5	3.2	8.3	-8.2
Cc1cc(C(=O)N/N=C/c2c(C)nn(-c3ccccc3)c2C)n[nH]1	-6.2	-2.0	-1.7	1.3	-13.4	18.7*
O=C(c1ccc(N2CCCCC2)c([N+](=O)[O-])c1)N1CCN(S(=O)(=O)c2ccccc2)CC1	-10.9	-0.8	-2.3	8.7	3.8	-5.8
Cn1nc(C(C)(C)C)cc1C(=O)NCc1ccc2c(c1)OCO2	-8.8	9.8	5.4	12.7	29.4*	-10.6
CCCCCCCN(c1ccccc1)[C@@H]1C[C@H]2CCCC(=O)N3CC[C@@H](C1)[C@@H]23	-4.9	1.5	-5.2	0.4	9.4	-1.9
CCCCC(CC(O)COCC(C)C)C(=O)NN (stereo unspecified)	7.8	0.3	-2.8	0.4	-4.0	6.8
O=C(Cc1ccccc1)Nc1cccnc1	13.7	2.9	-0.7	0.2	-2.3	6.6
CCOc1ccc(Nc2nc3ccccc3n2C)cc1	-17.6	-4.2	-7.7	0.2	12.8	-5.7
CCCCn1c(N)c(N(CCC(C)C)C(=O)C2CC(=O)N(Cc3ccc(C)cc3)C2)c(=O)[nH]c1=O (stereo unspecified)	28.2*	-10.9	0.6	0.8	2.9	3.2
Cc1noc(C)c1CSCC(=O)N1CCN(c2ccc([N+](=O)[O-])cc2)CC1	-16.0	18.2	2.1	18.1	28.6*	-24.7
COCCCNc1nc2ccccc2nc1NS(=O)(=O)c1cccc(Cl)c1	-0.4	-6.6	-2.4	0.9	-8.5	4.9
Cc1ccc(S(=O)(=O)Nc2ccc3cn[nH]c3c2)c(C)c1	-0.1	-0.3	12.4	5.7	3.6	-4.7
O=C(O)c1ccc(-c2ccc(/C=N/Nc3ccc([N+](=O)[O-])cc3)o2)cc1	-14.1	19.0	55.5*	24.4	27.6*	-13.1
COc1ccc(CC(N)c2csc(Nc3cccc(OC)n3)n2)cc1 (stereo unspecified)	4.0	0.4	5.8	18.2	2.1	2.3
OC(CC#CCN1CCCCC1)(c1ccccc1)c1ccccc1	-18.3	44.3*	-18.8	2.2	26.1	-29.8
CC(=O)N1CCN(C23CC4CC(CC(C4)C2)C3)CC1	-1.2	1.3	-1.1	0.3	1.8	-1.6
CC(=O)Nc1ccc2c(c1)OCCOCCOc1cc(NC(C)=O)ccc1OCCO2	13.3	27.0*	4.0	5.2	-8.4	11.6
CC1CCCN1CC#CC(O)(c1ccccc1)c1ccccc1 (stereo unspecified)	-16.5	97.0*	-19.3	0.3	99.0*	-30.8
CCN(CC)S(=O)(=O)c1ccc(C(=O)N2CCN(C(=O)c3ccco3)CC2)cc1	0.8	6.3	-0.4	0.5	13.6	-3.2
